Compound activity from PubChem BioAssay.
Compounds with a hit are over-represented: about 3.8% of the library has one in this group of screens.
DENV2 CPE rescue = protects cells from dengue virus 2 cytopathic effect; DENV2-infected cells, cytopathic effect rescue, plate reader; CPE inhibition, % at 9.99 µM; actives 1.7% (n = 350,000); AID 651640; in the data active = CPE inhibition above about 20%, passing the limit was not always enough; inconclusive = no clear call, values can overlap the other calls; tested in BHK-21 cells
ARNT-TACC3 inh = ARNT/TACC3 interaction disruption. Q9Y6A5. AlphaScreen His-ARNT PAS-B/GST-TACC3 binding, luminescence; TACC3 fragment carries E629A point mutation. inhibition, % at 9.99 µM. actives 0.66% (n = 390,000). AID 623870;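 active = mean inhibition of replicates at least 50% and at least half of replicates each reaching 50%; inconclusive = half or more replicates reach 50% but mean below 50%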
FN deposition inh = fibronectin deposition inhibition | AH1F fibroblasts, Alexa488-fibronectin deposition fluorescence, overnight | actives 0.086% (n = 350,000) | AID 743247 | inhibition, % at 12.6 µM;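 active = mean inhibition across replicates of 30% or more, regardless of how many single replicates reach that level; inconclusive = mean under 30% yet at least half of replicates reach 30%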
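material = AH1F fibroblast monolayer depositing Alexa488-labelled fibronectin into matrix | amount = 10000 AH1F cells/well | buffer or medium = DMEM plus 2% serum, read in PBS | incubation = 1 h cell adhesion before compound, then overnight fibronectin incubation | detection = fluorescence at 485 nm excitation, 525 nm emission | evaluation = percent inhibition as loss of matrix-bound fibronectin fluorescence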
XiGFP reactiv = X-chromosome reactivation activator. XiGFP mouse fibroblasts, % GFP-positive cells imaging, 3 d; cells co-treated with 5-aza-dC sensitizer; scaled so ellipticine positive control = 100%. actives 0.055% (n = 360,000). activation, % at 7.58 µM;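 active = mean normalized replicate activation at least 10% and every replicate at or above 10%; inconclusive = only one of the two criteria met; inactive = mean below 10% and not all replicates reach 10%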
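Assay system: SV40-immortalized XiGFP fibroblast cells, line 68-5-11; buffer or medium: DMEM plus 5-aza-dC sensitizer; compound: one concentration, pinned; timing: compounds 3 days, fix/stain 15 min at room temperature; benchmarks: positive control ellipticine, 6 µM final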
SIRT5 inh = sirtuin-5 (human) deacylase inhibition. Q9NXA8. Purified SirT5, succinyl-peptide AMC, trypsin-coupled fluorescence. inhibition, % at 15 µM. actives 1.1% (n = 330,000); in the data active = inhibition above about 15%; inconclusive = no clear call, values can overlap the other calls
Target sequence (Q9NXA8 whole entry, looked up): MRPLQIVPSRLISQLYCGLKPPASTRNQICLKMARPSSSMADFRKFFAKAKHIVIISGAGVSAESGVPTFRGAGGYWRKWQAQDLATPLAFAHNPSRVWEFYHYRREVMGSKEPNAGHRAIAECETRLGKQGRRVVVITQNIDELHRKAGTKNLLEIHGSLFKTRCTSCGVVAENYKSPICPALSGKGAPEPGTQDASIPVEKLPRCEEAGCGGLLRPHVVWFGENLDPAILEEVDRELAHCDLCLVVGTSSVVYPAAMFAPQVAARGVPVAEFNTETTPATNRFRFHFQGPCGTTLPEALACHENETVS
FGF22 binding = shifts melting point of recombinant human FGF22; recombinant FGF22 thermal shift, SYPRO orange fluorescence; percent of sucrose octasulfate shift, DMSO zero; AID 651658; Q9HCT0; activity (Tm shift, normalised), % at 9.99 µM; actives 1.5% (n = 340,000);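 active = mean Tm shift, scaled 0 neutral to 100 positive control, at about 1.3% or above, every replicate too, limit read from the data; inconclusive = no clear call, values can overlap the other calls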
Target sequence (Q9HCT0 whole entry, looked up): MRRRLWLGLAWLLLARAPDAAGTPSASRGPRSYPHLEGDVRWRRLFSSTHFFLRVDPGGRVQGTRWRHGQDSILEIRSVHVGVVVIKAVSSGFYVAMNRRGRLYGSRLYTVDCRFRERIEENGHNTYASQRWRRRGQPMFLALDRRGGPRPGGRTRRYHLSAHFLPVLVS
Hits are given with their value; i = inactive; ? = inconclusive; nt = not tested or not shown; ! = a repeat was not active.

SMILES | DENV2 CPE rescue | ARNT-TACC3 inh | FN deposition inh | XiGFP reactiv | SIRT5 inh | FGF22 binding
CO[C@H]1CN(C)C(=O)c2ccc(NC(=O)NC(C)C)cc2OC[C@H](C)N(C(=O)CC2CC2)C[C@H]1C | nt | i | i | i | i | i
CCCNC(=O)Nc1ccc2c(c1)C(=O)N(C)[C@@H]1CC[C@@H](CC(=O)NCc3ccccc3)O[C@@H]1CO2 | 56.0 | nt | i | i | i | i
COc1ccc(CN(C)C[C@@H]2Oc3ccc(NC(=O)CCN4CCOCC4)cc3C(=O)N([C@H](C)CO)C[C@@H]2C)cc1 | i | i | nt | i | i | i
CCc1ccccc1OCC(=O)NNCC(=O)Nc1cccc(C#N)c1 | 41 | nt | i | i | i | i
COc1cc2[nH]c(=S)nc(NCCc3ccc(S(N)(=O)=O)cc3)c2cc1OC | i | 70 | i | i | i | i
CCSc1nnc(NC(=O)c2cccnc2Cl)s1 | nt | i | i | nt | nt | nt
O=C(O)c1cc(-c2ccco2)nn1-c1cccc(Cl)c1 | i | i | i | i | i | 43
CC(C)N(C(=O)[C@H]1C[C@H](CC(=O)NCc2ccco2)C(=O)N2CCc3c([nH]c4cc(CCC(=O)N(C)C)ccc34)[C@]12C)C(C)C | i | i | i | i | 30 | i
C[C@@H]1CN([C@@H](C)CO)C(=O)c2cccc(NC(=O)c3cnccn3)c2O[C@@H]1CN(C)Cc1ccc(C(F)(F)F)cc1 | 22 | i | nt | i | i | i
O=C(C[C@H]1CC[C@H]2[C@@H](COC[C@H](O)CN2Cc2cccc(C(F)(F)F)c2)O1)NCc1ccncc1 | i | i | i | i | 16.6 | i
COCC(=O)Nc1ccc2c(c1)OC[C@@H](C)N(Cc1cccnc1)C[C@@H](C)[C@H](OC)CN(C)C2=O | ? | nt | i | i | i | i
O=C(/C=C/c1ccc(Br)o1)OCc1nc2ccsc2c(=O)[nH]1 | nt | i | nt | nt | 25.3 | nt
CCCCn1c(N)c(N(CCOC)C(=O)c2cc(=O)[nH]c3ccccc23)c(=O)[nH]c1=O | 73.3 | nt | i | i | i | i
C[C@H](CO)N1C[C@H](C)[C@@H](CN(C)Cc2ccccc2)OCCCC[C@H](C)Oc2ccc(NC(=O)C3CCCCC3)cc2C1=O | i | i | nt | i | i | i
COCc1cn(CC[C@@H]2CC[C@H](NC(=O)c3ccncc3)[C@H](CO)O2)nn1 | i | i | i | i | i | i
C[C@@H]1CCCCO[C@@H](CN(C)S(=O)(=O)c2ccccc2)[C@@H](C)CN([C@H](C)CO)C(=O)c2cc(NC(=O)CCC(F)(F)F)ccc2O1 | i | i | nt | i | i | 14.8
COC(=O)[C@]1(CCC(=O)OC(C)(C)C)N=C(c2ccc(OCCCO)cc2)O[C@@H]1c1ccccc1N=[N+]=[N-] | i | i | nt | nt | i | i
Cc1cccc(N/N=C/c2ccncc2)c1 | ? | i | i | i | i | i
CCCc1cc(C(=O)N2CCC(N3CCC(C(=O)NC(C)C)CC3)CC2)n(C)n1 | i | nt | i | i | i | 44
O=C(C[C@H]1C=C[C@H](NS(=O)(=O)c2ccc(F)cc2)[C@@H](CO)O1)NCc1ccc(Cl)c(Cl)c1 | i | nt | nt | i | i | i
CON(C)C(=O)/C=C/CCCCNC(=O)OC(C)(C)C | 37 | i | i | i | nt | i
CC(C)CN(CC(C)C)S(=O)(=O)N1CCC(C(=O)NCCc2ccc(Cl)cc2)CC1 | i | i | nt | nt | 16 | i
CC(=O)Nc1ccc(-c2csc(NC(=O)CCCc3cccs3)n2)cc1 | i | nt | i | i | i | 2.1
C[C@H](CO)N1C[C@H](C)[C@H](CN(C)C(=O)Nc2ccc(F)cc2)Oc2ccc(NC(=O)Nc3ccc(F)cc3)cc2C1=O | nt | i | nt | i | 23.5 | i
Cn1c(=O)c2c(nc(NCCNC(=O)c3ccco3)n2Cc2ccccc2)n(C)c1=O | i | i | i | i | i | i
SMILES | DENV2 CPE rescue | ARNT-TACC3 inh | FN deposition inh | XiGFP reactiv | SIRT5 inh | FGF22 binding
CCC(=O)N[C@H]1CC[C@H](CCNS(=O)(=O)c2ccc(Cl)cc2)O[C@@H]1CO | i | i | nt | i | i | i
CCNC(=O)C[C@H]1CC[C@H]2[C@H](COc3ccc(NC(=O)Nc4cccc(OC)c4)cc3C(=O)N2C)O1 | ? | i | i | i | nt | i
O=C(Cc1ccccc1)NC1CCN(Cc2ccccc2)CC1 | ? | i | i | i | i | i
CSc1ccccc1NC(=O)COC(=O)CCC(=O)c1ccc(F)cc1 | i | nt | i | i | 19.6 | i
N#C[C@H]1[C@@H](c2ccccc2C2=CCCC2)[C@@H](CO)N1C(=O)c1cccc(F)c1 | 71 | nt | i | i | i | i
CC(C)COC(=O)N(C)C[C@H]1OCc2ccccc2-c2c(n(C)c3ccccc23)C(=O)N([C@@H](C)CO)C[C@H]1C | i | i | i | i | i | i
O=C(NCc1ccccn1)c1ccc(/C=N/O)nc1 | nt | 38 | nt | nt | nt | nt
CN(C)C(=O)C[C@@H]1C[C@@H]2c3cc(NC(=O)CC4CC4)ccc3O[C@@H]2[C@@H](CO)O1 | i | i | nt | i | i | i
Cc1ccc(S(=O)(=O)Nc2ccc3c(c2)CC(=O)N([C@H](C)CO)C[C@H](C)[C@@H](CN(C)C(=O)Nc2ccc(F)cc2)O3)cc1 | i | i | nt | i | i | i
COc1cccc(S(=O)(=O)Nc2ccc3c(c2)C(=O)N(C)[C@@H]2CC[C@@H](CC(=O)NCC4CCCCC4)O[C@@H]2CO3)c1 | ? | i | i | i | i | i
COc1ccccc1-c1cn(CC[C@@H]2CC[C@H](NC(=O)c3ccccc3F)[C@@H](CO)O2)nn1 | i | i | i | i | i | i
Cc1cc(N)n(-c2ccc(Oc3ccccc3)c(S(=O)(=O)O)c2)n1 | i | i | i | i | 47 | i
FC(F)(F)c1ccccc1CN1CCCc2nc(-c3ccccc3)ccc21 | i | nt | i | i | nt | i
COc1cccc(NC(=O)N2[C@@H]3CNC[C@H]2C3c2ccc(-c3cccnc3)cc2)c1 (some centres not stated) | 22.1! | nt | i | i | i | nt
COc1ccc(NC(=O)Nc2ccc3c(c2)C(=O)N([C@H](C)CO)C[C@H](C)[C@@H](CN(C)CC2CC2)OCCCC[C@H](C)O3)cc1 | i | i | i | i | i | i
O=C(NCc1ccccn1)C(=O)Nc1ccccc1 | i | i | i | i | i | i
COc1ccc(-c2cnc3c(c2)C(=O)N([C@@H](C)CO)C[C@@H](C)[C@H](CN(C)Cc2cccnc2)O3)cc1 | i | i | i | i | i | i
